According to ChEMBL document CHEMBL1125216, “Potent, orally active imidazo[4,5-b]pyridine-based angiotensin II receptor antagonists” (J Med Chem, 1991):

Columns and labels:
[1] = molecular target: Type-1 angiotensin II receptor (Oryctolagus cuniculus) (UniProt P34976); test: Binding affinity towards Angiotensin receptor from rabbit aorta
[2] = molecular target: Type-1 angiotensin II receptor (Rattus norvegicus) (UniProt P25095); test: The compound was tested for inhibition of angiotensin II receptor induced pressor response in rat after intravenous administration.
Rattus norvegicus [3] = test: Percentage peak pressor response in rat after intravenous administration at a dose of 0.1 mg/kg of the compound.; assay type: functional
Summary of the method: (§1)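 Male Sprague-Dawley rats (300–400 g), conscious, with arterial (blood pressure) and venous (dosing) catheters. Pressor responses to AII 0.1 μg/kg iv recorded before and after iv compound. Vehicle: saturated NaHCO3 15%, saline 35%, water 50%.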

Rattus norvegicus [4] = test: Percentage peak pressor response in rat after intravenous administration at a dose of 0.3 mg/kg of the compound.; assay type: functional
Summary of the method: as §1

Rattus norvegicus [5] = test: Percentage peak pressor response in rat after peroral administration at a dose of 0.03 mg/kg of the compound.; assay type: functional; details: route oral
Summary of the method: (§2)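 Conscious male Sprague-Dawley rats (300–400 g) fitted with arterial and venous catheters. Compound given orally as a suspension in 1 N NaOH–0.5% methocel (10:90). Pressor response to AII (0.1 μg/kg iv) measured before and after dosing. Peak inhibition of the AII response is expressed as a percentage at each dose.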

Rattus norvegicus [6] = test: Percentage peak pressor response in rat after peroral administration at a dose of 0.1 mg/kg of the compound.; assay type: functional; details: route oral
Summary of the method: as §2

Rattus norvegicus [7] = test: Percentage peak pressor response in rat after peroral administration at a dose of 0.3 mg/kg of the compound.; assay type: functional; details: route oral
Summary of the method: as §2

Rattus norvegicus [8] = test: Percentage peak pressor response in rat after intravenous administration at a dose of 0.03 mg/kg of the compound.; assay type: functional
Summary of the method: as §1

Type-1 angiotensin II receptor (Rattus norvegicus), sequence (P25095 whole entry, looked up): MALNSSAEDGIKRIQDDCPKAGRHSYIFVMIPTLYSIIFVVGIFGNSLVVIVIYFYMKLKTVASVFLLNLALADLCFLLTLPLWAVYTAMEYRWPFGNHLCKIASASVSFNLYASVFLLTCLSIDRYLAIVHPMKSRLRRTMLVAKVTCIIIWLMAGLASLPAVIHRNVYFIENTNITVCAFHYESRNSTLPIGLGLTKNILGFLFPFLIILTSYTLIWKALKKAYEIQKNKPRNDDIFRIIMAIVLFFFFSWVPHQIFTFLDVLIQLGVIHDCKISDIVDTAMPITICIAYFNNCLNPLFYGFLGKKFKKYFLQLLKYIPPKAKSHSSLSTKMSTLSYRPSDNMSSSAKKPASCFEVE
Type-1 angiotensin II receptor (Oryctolagus cuniculus), sequence (P34976 whole entry, looked up): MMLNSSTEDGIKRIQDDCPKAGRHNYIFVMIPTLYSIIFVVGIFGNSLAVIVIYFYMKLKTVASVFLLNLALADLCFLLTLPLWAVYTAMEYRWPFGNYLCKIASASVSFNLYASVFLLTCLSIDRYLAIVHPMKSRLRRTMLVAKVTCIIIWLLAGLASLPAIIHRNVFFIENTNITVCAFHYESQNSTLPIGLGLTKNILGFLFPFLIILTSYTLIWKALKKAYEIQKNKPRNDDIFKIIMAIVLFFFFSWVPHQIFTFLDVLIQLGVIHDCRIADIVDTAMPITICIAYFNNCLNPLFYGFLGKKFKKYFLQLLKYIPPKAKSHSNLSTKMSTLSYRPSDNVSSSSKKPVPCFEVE

Row | IC50 [1] | ED50 [2] | Compound | other results
1 | 0.5 nM | 0.45 mg/kg | CCCCc1nc2c(C)cc(C)nc2n1Cc1ccc(-c2ccccc2-c2nn[nH]n2)cc1 | 
2 |  |  | CCc1nc2c(C)cc(C)nc2n1Cc1ccc(-c2ccccc2-c2nn[nH]n2)cc1 [L-158809] | Peak inhibition (Rattus norvegicus [3]): 85%; Peak inhibition (Rattus norvegicus [4]): 99%; Peak inhibition (Rattus norvegicus [5]): 52%; Peak inhibition (Rattus norvegicus [6]): 75%; Peak inhibition (Rattus norvegicus [7]): 92%; Peak inhibition (Rattus norvegicus [8]): 36%
3 | 2 nM | 1 mg/kg | CCCc1nc2ccc(C)nc2n1Cc1ccc(-c2ccccc2-c2nn[nH]n2)cc1 | 
4 | 8 nM |  | CCCc1nc2cccnc2n1Cc1ccc(-c2ccccc2-c2nn[nH]n2)cc1 | 
5 | 0.3 nM | 0.087 mg/kg | CCCc1nc2c(C)cc(C)nc2n1Cc1ccc(-c2ccccc2-c2nn[nH]n2)cc1 | 
6 | 6 nM |  | CCCCC1=NC(Cl)C(C(=O)O)N1Cc1ccc(-c2ccccc2-c2nn[nH]n2)cc1 (stereo not given) | 
7 | 1 nM |  | CCCc1nc2c(C)ccnc2n1Cc1ccc(-c2ccccc2-c2nn[nH]n2)cc1 | 
